Reference: paper PMC5563391 (Investigational new drugs, 2015)

Assays:
[1] = system: peripheral blood mononuclear cells; assay: Cell cycle analysis by flow cytometry; type: in vivo, human; details: arm A
Summary of the method: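 Adults with hematologic malignancies received oral test compound once weekly on days 1, 8 and 15 of 28-day cycles, at doses from 10 to 690 mg. Blood for pharmacodynamics was drawn alongside pharmacokinetic samples. Peripheral blood mononuclear cells were analysed by flow cytometry for the percentage of cells with 2N, 4N or >4N DNA. Only patients with enough cycling cells at baseline were evaluable.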

[2] = Phase 1 pharmacokinetics of ilorasertib in plasma; type: in vivo, human; details: for AUC(0-t) / Cmax / Tmax / half-life / AUC(0-inf): human, plasma; for half-life: t1/2, arm D
Summary of the method: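 Arm A patients took oral test compound once weekly, in the morning, on days 1, 8 and 15 of 28-day cycles, at 10–690 mg. Plasma was sampled intensively up to 72 h after dosing on days 1 and 15. Noncompartmental analysis gave Cmax, Tmax, t½, AUCt and AUC∞, plus dose-normalized values. Results are summarized by dose level as mean ± SD, with individual values where N=1.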

[3] = arm A, oral once weekly, first dose, 10 mg, N=3, mean ± SD
[4] = arm A, oral once weekly, first dose, 20 mg, N=1
[5] = arm A, oral once weekly, first dose, 40 mg, N=1
[6] = arm A, oral once weekly, first dose, 80 mg, N=2, mean ± SD
[7] = arm A, oral once weekly, first dose, 160 mg, N=3, mean ± SD
[8] = arm A, oral once weekly, first dose, 240 mg, N=5, mean ± SD
[9] = arm A, oral once weekly, first dose, 340 mg, N=3, mean ± SD
[10] = arm A, oral once weekly, first dose, 440 mg, N=4, mean ± SD
[11] = arm A, oral once weekly, first dose, 540 mg, N=3, mean ± SD
[12] = arm A, oral once weekly, first dose, 640 mg, N=6, mean ± SD
[13] = arm A, oral once weekly, first dose, 690 mg, N=1
[14] = arm A, oral once weekly, first dose, all doses, N=32, mean ± SD
[15] = iv, 32 mg, arm D, IV infusion, 32 mg, day 1, N=4, mean ± SD
[16] = iv, 32 mg, arm D, IV infusion, 32 mg, day 15, N=3, mean ± SD
[17] = po, 40 mg, arm A, oral once weekly, first dose, N=1

## Nc1ncc(-c2cnn(CCO)c2)c2scc(-c3ccc(NC(=O)Nc4cccc(F)c4)cc3)c12 [Ilorasertib]
[1]
  association between ilorasertib dose and cell cycle arrest: No association
[1]; 9 patients with sufficient cycling cells at baseline
  increase in the number of cells with 4N DNA and polyploidy: ≥ 2 fold
[2]; arm A, oral
  coefficient of variation for dose-normalized Cmax: approximately 66%
[2]; [3]
  AUC0–24/D (dose-normalized AUC0–24): 65.8 ± 35.0 ng·h/mL/mg
  AUC∞/D (dose-normalized AUC∞): 70.9 ± 37.9 ng·h/mL/mg
  Cmax/D (dose-normalized Cmax): 3.74 ± 1.56 ng/mL/mg
[2]; [4]
  AUC0–24/D (dose-normalized AUC0–24): 27.2 ng·h/mL/mg
  AUC∞/D (dose-normalized AUC∞): 28.5 ng·h/mL/mg
  Cmax/D (dose-normalized Cmax): 2.98 ng/mL/mg
[2]; [5]
  AUC0–24/D (dose-normalized AUC0–24): 43.9 ng·h/mL/mg
  AUC∞/D (dose-normalized AUC∞): 45.8 ng·h/mL/mg
  Cmax/D (dose-normalized Cmax): 4.95 ng/mL/mg
[2]; [6]
  AUC0–24/D (dose-normalized AUC0–24): 15.2 ± 5.10 ng·h/mL/mg
  AUC∞/D (dose-normalized AUC∞): 15.7 ± 5.18 ng·h/mL/mg
  Cmax/D (dose-normalized Cmax): 1.44 ± 4.90 ng/mL/mg
[2]; [7]
  AUC0–24/D (dose-normalized AUC0–24): 19.4 ± 8.86 ng·h/mL/mg
  AUC∞/D (dose-normalized AUC∞): 20.2 ± 9.28 ng·h/mL/mg
  Cmax/D (dose-normalized Cmax): 1.86 ± 0.98 ng/mL/mg
[2]; [8]
  AUC0–24/D (dose-normalized AUC0–24): 16.6 ± 12.4 ng·h/mL/mg
  AUC∞/D (dose-normalized AUC∞): 17.5 ± 13.5 ng·h/mL/mg
  Cmax/D (dose-normalized Cmax): 1.22 ± 0.59 ng/mL/mg
[2]; [9]
  AUC0–24/D (dose-normalized AUC0–24): 16.9 ± 2.56 ng·h/mL/mg
  AUC∞/D (dose-normalized AUC∞): 17.7 ± 2.09 ng·h/mL/mg
  Cmax/D (dose-normalized Cmax): 1.74 ± 1.0 ng/mL/mg
[2]; [10]
  AUC0–24/D (dose-normalized AUC0–24): 30.7 ± 17.1 ng·h/mL/mg
  AUC∞/D (dose-normalized AUC∞): 32.1 ± 18.0 ng·h/mL/mg
  Cmax/D (dose-normalized Cmax): 2.88 ± 1.89 ng/mL/mg
[2]; [11]
  AUC0–24/D (dose-normalized AUC0–24): 10.7 ± 2.0 ng·h/mL/mg
  AUC∞/D (dose-normalized AUC∞): 11.1 ± 2.28 ng·h/mL/mg
  Cmax/D (dose-normalized Cmax): 0.964 ± 0.183 ng/mL/mg
[2]; [12]
  AUC0–24/D (dose-normalized AUC0–24): 30.7 ± 23.1 ng·h/mL/mg
  AUC∞/D (dose-normalized AUC∞): 31.7 ± 23.4 ng·h/mL/mg
  Cmax/D (dose-normalized Cmax): 2.42 ± 1.57 ng/mL/mg
[2]; [13]
  AUC0–24/D (dose-normalized AUC0–24): 11.7 ng·h/mL/mg
  AUC∞/D (dose-normalized AUC∞): 12.3 ng·h/mL/mg
  Cmax/D (dose-normalized Cmax): 1.22 ng/mL/mg
[2]; [14]
  AUC0–24/D (dose-normalized AUC0–24): 26.3 ± 21.3 ng·h/mL/mg
  AUC∞/D (dose-normalized AUC∞): 27.6 ± 22.7 ng·h/mL/mg
  Cmax/D (dose-normalized Cmax): 2.16 ± 1.43 ng/mL/mg
[2]; arm B, between days 1 and 15, multiple doses
  accumulation of study drug: no apparent accumulation
[2]; arm C, oral ilorasertib with azacitidine
  pharmacokinetic interaction between ilorasertib and azacitidine: no apparent pharmacokinetic drug-drug interaction
[2]; arm D, IV dosing
  time of peak plasma concentrations: end of the 4-hour infusion
[2]; iv, 32 mg, AUC0–24, arm D, IV infusion, 32 mg, day 1, N=4, mean ± SD
  AUC(0-t): 4980 ± 3900 ng·h/mL
[2]; iv, 32 mg, AUC0–24, arm D, IV infusion, 32 mg, day 15, N=3, mean ± SD
  AUC(0-t): 8220 ± 9110 ng·h/mL
[2]; [15]
  Cmax: 587 ± 360 ng/mL
  Tmax: 4.1 ± 0.3 h
[2]; [16]
  Cmax: 414 ± 140 ng/mL
  Tmax: 3.9 h
[2]; iv, 32 mg, IV infusion, 32 mg, day 1, N=4
  half-life: 6.2 ± 5.1 h
[2]; iv, 32 mg, IV infusion, 32 mg, day 15, N=3
  half-life: 5.8 ± 20.6 h
[2]; po, 10 mg
  AUC(0-inf): 710 ± 380 ng·h/mL
[2]; po, 10 mg, AUC0–24, arm A, oral once weekly, first dose, N=3, mean ± SD
  AUC(0-t): 660 ± 350 ng·h/mL
[2]; po, 20 mg
  AUC(0-inf): 570 ng·h/mL
[2]; po, 20 mg, arm A, oral once weekly, first dose, N=1
  Cmax: 60 ng/mL
[2]; po, 40 mg
  AUC(0-inf): 1830 ng·h/mL
[2]; [17]
  Cmax: 198 ng/mL
  Tmax: 3 h
[2]; po, 80 mg
  AUC(0-inf): 1260 ± 410 ng·h/mL
  AUC(0-t): 1220 ± 410 ng·h/mL
[2]; po, 160 mg
  AUC(0-inf): 3240 ± 1490 ng·h/mL
[2]; po, 240 mg
  AUC(0-inf): 4190 ± 3230 ng·h/mL
[2]; po, 320 mg, AUC0–24, arm B, oral twice weekly, 320 mg, day 1, N=6, mean ± SD
  AUC(0-t): 29700 ± 19000 ng·h/mL
[2]; po, 320 mg, AUC0–24, arm B, oral twice weekly, 320 mg, day 15, N=4, mean ± SD
  AUC(0-t): 30700 ± 15000 ng·h/mL
